Experimental data reported in ChEMBL document CHEMBL4680093 (J Med Chem, 2016).

Experiments:
[1] = AUC in mouse at 5 mg/kg, po; type: ADME, organism-based; design: dose 5 mg/kg; conditions: in vivo
[2] = Genotoxicity in Salmonella typhimurium by reverse mutation assay; type: toxicity; conditions: salmonella enterica subsp. enterica serovar typhimurium
Mus musculus [3] = assay: Improvement in lipid profile in C57BL/6-Lep^ob (ob/ob) mouse assessed as LDL cholesterol level at 20 mg/kg, po dosed once daily for 25 days co-treated with 300 mg/kg. po QD for 25 days metformin (reference value: 30.3 +/- 0.8 mg/dl); conditions: time 25 day
[4] = AUC in rat at 5 mg/kg, po; type: ADME, organism-based; design: dose 5 mg/kg; conditions: in vivo
[5] = Toxicity in male mouse during 4-week repeated once daily oral-dose toxicity study; conditions: in vivo, time 4 weeks
In short: (§1)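 Mice of both sexes were dosed orally once daily for 4 weeks at 40, 100, 250 and 625 mg/kg. Toxicity was assessed and the NOAEL determined.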

[6] = Reduction in nonfasting blood glucose level in C57BL/6-Lep^ob (ob/ob) mouse at 20 mg/kg, po dosed once daily for 25 days and co-treated with 300 mg/kg. po QD for 25 days metformin relative to control; design: scale not given: the % may be the effect or the level left; conditions: time 25 day
[7] = biological target: T1, 11-beta-hydroxysteroid dehydrogenase type 2 (Homo sapiens) (UniProt P80365); assay: Inhibition of human 11beta-HSD2 expressed in microsomes at 1 uM relative to control; conditions: Microsome
T1 sequence (whole entry): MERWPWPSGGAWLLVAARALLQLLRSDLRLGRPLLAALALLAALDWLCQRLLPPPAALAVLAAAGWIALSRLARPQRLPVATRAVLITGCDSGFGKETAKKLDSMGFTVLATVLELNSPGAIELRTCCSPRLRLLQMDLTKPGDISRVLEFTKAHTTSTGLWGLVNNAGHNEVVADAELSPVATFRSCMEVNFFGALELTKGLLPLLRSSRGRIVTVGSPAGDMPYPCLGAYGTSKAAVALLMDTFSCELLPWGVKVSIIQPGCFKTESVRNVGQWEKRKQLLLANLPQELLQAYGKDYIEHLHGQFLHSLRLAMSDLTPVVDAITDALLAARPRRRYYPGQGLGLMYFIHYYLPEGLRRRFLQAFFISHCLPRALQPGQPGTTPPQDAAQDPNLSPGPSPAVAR

[8] = biological target: T2, 11-beta-hydroxysteroid dehydrogenase type 2 (Homo sapiens, UniProt P80365); assay: Inhibition of human 11beta-HSD2 expressed in microsomes; design: species or system Microsome
T2 sequence (P80365 whole entry): T1 sequence (whole entry)

[9] = biological target: 11-beta-hydroxysteroid dehydrogenase 1 (Mus musculus, UniProt P50172); assay: Inhibition of mouse 11beta-HSD1 expressed in microsomes; design: species or system Microsome
Chain of 11-beta-hydroxysteroid dehydrogenase 1 (P50172 whole entry): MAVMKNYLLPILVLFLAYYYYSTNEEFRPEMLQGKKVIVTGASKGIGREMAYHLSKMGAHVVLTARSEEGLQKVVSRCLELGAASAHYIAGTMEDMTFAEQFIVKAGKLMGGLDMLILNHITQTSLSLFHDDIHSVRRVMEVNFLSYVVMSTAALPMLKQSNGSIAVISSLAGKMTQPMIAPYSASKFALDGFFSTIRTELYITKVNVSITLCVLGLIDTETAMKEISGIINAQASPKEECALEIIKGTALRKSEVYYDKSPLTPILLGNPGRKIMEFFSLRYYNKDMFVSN
In short: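 HEK293 cell lysates (microsomal fractions) overexpressing human or mouse 11β-HSD1 were incubated with cortisone, a range of inhibitor concentrations and an NADPH regenerating system in sodium phosphate buffer at 37°C for 1 h. Cortisol in the supernatant was quantified by ELISA. Percent inhibition was fitted to a sigmoidal dose-response curve to give IC50.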

[10] = Unbound drug level in mouse plasma at 10 mg/kg, po measured after 2 hrs post dose; type: ADME, organism-based; conditions: in vivo
[11] = AUC in dog at 4 mg/kg, po; type: ADME, organism-based, Canis lupus familiaris; design: dose 4 mg/kg; conditions: in vivo
Homo sapiens = organism: Homo sapiens; assay: Selectivity index, ratio of IC50 for human 11beta-HSD2 to IC50 for human 11beta-HSD1
Mus musculus [12] = assay: Improvement in lipid profile in C57BL/6-Lep^ob (ob/ob) mouse assessed as total cholesterol level at 20 mg/kg, po dosed once daily for 25 days (reference value: 286.6 +/- 6.3 mg/dl); type: functional; conditions: time 25 day
[13] = Clearance in dog at 0.5 mg/kg, iv; type: ADME, organism-based, Canis lupus familiaris; conditions: in vivo
[14] = Cmax in dog at 4 mg/kg, po; type: ADME, organism-based, Canis lupus familiaris; design: route oral, dose 4 mg/kg; conditions: in vivo
[15] = Cmax in rat at 5 mg/kg, po; type: ADME, organism-based; design: route oral, dose 5 mg/kg; conditions: in vivo
[16] = Ratio of drug level in brain to plasma of mouse at 10 mg/kg, po measured after 2 hrs post dose; type: ADME, organism-based; conditions: read-out: BPR
In short: (§2)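 C57BL/6 mice received a single oral dose of 10 mg/kg in 0.5% methylcellulose/1% Tween80. Animals were sacrificed 2 h post-dose. Compound was measured in brain, liver, adipose and plasma (nmol/g), and tissue/plasma ratios were calculated.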

[17] = Toxicity in dog assessed as induction of abnormal changes in cardiovascular system up to 400 mg/kg, po; type: organism-based, Canis lupus familiaris; conditions: in vivo
In short: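 Dogs fitted with telemetry were given oral doses of up to 400 mg/kg. Cardiovascular and respiratory systems were monitored for abnormal changes.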

Mus musculus [18] = assay: Improvement in lipid profile in C57BL/6-Lep^ob (ob/ob) mouse assessed as LDL cholesterol level at 20 mg/kg, po dosed once daily for 25 days (reference value: 30.3 +/- 0.8 mg/dl); type: functional; conditions: time 25 day
[19] = Clearance in rat at 1 mg/kg, iv; type: ADME, organism-based; conditions: in vivo
[20] = In-vivo inhibition of 11beta-HSD1 activity in C57BL/6 mouse liver assessed as reduction in cortisone to-cortisol conversion at 10 mg/kg, po measured after 6 hrs by ELISA; type: functional; conditions: C57BL/6, Liver
In short: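 Male C57BL/6 mice dosed orally once at 3, 10 or 30 mg/kg in sterile water containing 0.5% methylcellulose and 1% Tween80, then sacrificed at 2 or 6 h. Liver and epididymal fat pads incubated ex vivo in culture medium containing cortisone. Cortisol formed was measured by ELISA and reported as % inhibition versus vehicle.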

[21] = Protein binding in human plasma; type: ADME, cell-free; conditions: read-out: PPB
[22] = Volume of distribution at steady state in dog at 0.5 mg/kg, iv; type: ADME, organism-based, Canis lupus familiaris; conditions: in vivo, read-out: Vdss
In short: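 Single-dose PK study. The iv dose was given in 10% hydroxypropyl-β-cyclodextrin and the oral dose in 0.5% methylcellulose/1% Tween80. Mouse and rat received 1 mg/kg iv and 5 mg/kg po. Dog received 0.5 mg/kg iv and 4 mg/kg po. CL, Vss, t1/2, AUC, Cmax, tmax and F were derived.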

[23] = Reduction in HbA1c level in C57BL/6-Lep^ob (ob/ob) mouse at 20 mg/kg, po dosed once daily for 25 days relative to control; type: functional; design: scale not given: the % may be the effect or the level left; conditions: time 25 day
In short: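 Eight-week-old male ob/ob mice were dosed orally once daily for 25 days with vehicle (sterile water, 0.5% methylcellulose, 1% Tween80), test compound 20 mg/kg, metformin 300 mg/kg, or the combination. Baseline postprandial glucose and HbA1c were checked from tail-vein blood. Changes in HbA1c and non-fasting blood glucose were expressed relative to the vehicle group.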

[24] = Toxicity in female mouse during 4-week repeated once daily oral-dose toxicity study; conditions: in vivo, time 4 weeks; in short: as §1
[25] = Ratio of drug level in liver to plasma of mouse at 10 mg/kg, po measured after 2 hrs post dose; type: ADME, organism-based; in short: as §2

Structure (SMILES): C[C@@H]1CN(c2ccc(S(C)(=O)=O)cc2F)CCN1c1nccc(C(=O)NC2C3CC4CC2CC(O)(C4)C3)n1 (stereo partly specified)
- AUC [1]: 11300 ng·h/mL
- Activity [2]: Non-Toxic
- Activity (Mus musculus [3]): 17.2 mg/dL
- AUC [4]: 3390 ng·h/mL
- NOAEL at 672 h [5]: 625 mg/kg
- Activity [6]: 33%
- inhibition [7]: 6%
- IC50 [8]: > 10000 nM
- IC50 [9]: 1.6 nM
- Cp(f) [10]: 100 nM
- AUC [11]: 11500 ng·h/mL
- Ratio IC50 (Homo sapiens): > 3000
- Activity (Mus musculus [12]): 230.6 mg/dL
- clearance [13]: 6 mL/min/kg
- Cmax [14]: 1120 ng/mL
- Cmax [15]: 1020 ng/mL
- Kp at 2 h [16]: 0.04
- Activity [17]: Non-Toxic
- Activity (Mus musculus [18]): 17.1 mg/dL
- clearance [19]: 15.5 mL/min/kg
- inhibition in vivo at 10 mg/kg [20]: 87%
- fraction unbound [21]: 0.01
- Vd [22]: 2.4 L/kg
- Activity [23]: 1.2%
- NOAEL at 672 h [24]: 625 mg/kg
- Kp at 2 h [25]: 2.94
